Data on 3 molecules can be found in PMC7518337 (Chemistry of materials : a publication of the American …, 2018).

The conditions of data set [1]: clinical trial in liposarcoma; cited from earlier work.
Data set [2] relates to xenografted HCT116 p53^+/+ tumors. Kind of data set: In vivo antitumor activity in colon cancer xenograft model. Details: species or system BALB/c nude mice. As to conditions: for amounts of apoptotic cells in xenograft tumors (TUNEL assay): compared to the control, Figure 6E. The procedure, abridged:
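Nude mice carried subcutaneous HCT116 p53+/+ xenografts in the right flank. They were randomised into groups of n = 6 and dosed every other day on days 1, 3, 5, 7, 9, 11 and 13. Test compounds and Nutlin-3 were given at 3 mg/kg, doxorubicin at 1.5 mg/kg, and PBS served as control. Tumors were excised on day 13 for H&E and TUNEL staining (×200). Mean ± s.e., n = 5.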

Data set [3] in a line: In vivo safety evaluation during and after anticancer treatment. Details: species or system mice. The procedure, abridged: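 Xenograft-bearing nude mice were treated with test compound or doxorubicin control over a 13-day regimen. During and after treatment, blood counts (WBC, RBC, thrombocytes), liver weight, serum ALT and AST, and CRE and BUN were determined. A hospital clinical laboratory ran these by standard procedures. Liver and kidney sections were H&E stained. Mean ± s.e., t-test.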

For the next data set, the system named is p53 and p21 expression. Put plainly: Western blot analysis of p53 and p21. It is filed as cell-based. As to conditions: PSP-^DPMI 200 nM, Nutlin3 5 μM, 24 h, p53 in HCT116 p53^+/+, MCF7, A375, p21 in HCT116 p53^+/+, vs PSP, PBS control.
Another data set deals with HCT116 p53^+/+ cells. Put plainly: Cell cycle distribution. It is filed as cell-based. The conditions noted are these: 200 nM PSP-^DPMI, 5 μM Nutlin3, 24 h.

As for `CCOc1cc(C(C)(C)C)ccc1C1=N[C@@](C)(c2ccc(Cl)cc2)[C@@](C)(c2ccc(Cl)cc2)N1C(=O)N1CCN(CCCS(C)(=O)=O)CC1` [RG7112], the “adverse events in patients” value in data set [1] is “thrombocytopenia and neutropenia have been seen in many patients”.
Turning to `COc1cccc2c1C(=O)c1c(O)c3c(c(O)c1C2=O)C[C@@](O)(C(=O)CO)C[C@@H]3O[C@H]1C[C@H](N)[C@H](O)[C@H](C)O1` [DOX, doxorubicin], the “amounts of apoptotic cells in xenograft tumors (TUNEL assay)” value in data set [2] is “significantly increased”. In addition, the “tumor pathomorphology (H&E)” value in data set [2] (tumors isolated on day 13, Figure 6C) is “misshapen tumors and cells”. Further, the “blood cell counts (WBCs, thrombocyte, RBCs)” value in data set [3] (Figure 8B–D) was “a certain level of leukopenia and thrombopenia”. Further, in data set [3] (Figure 8I–K), the “kidney function and histology (CRE, BUN, H&E)” value is recorded as “symptoms of glomerular lesions”. Moreover, the spleen health entry in data set [3] (Figure S15) was “serious spleen failure”. Moreover, the body weight entry in data set [3] (after a 13-day administration, Figure S14) is on record as “significant decrease of body weight”. In addition, the liver weight result in data set [3] (compared to healthy mice, Figure 8E) is on record as “decreased liver weight”. In addition, in data set [3] (serum, compared to control or healthy mice, Figure 8F,G), the “levels of liver enzymes ALT and AST” value is on record as “aberrant levels”.
As to `COc1ccc(C2=N[C@@H](c3ccc(Cl)cc3)[C@@H](c3ccc(Cl)cc3)N2C(=O)N2CCNC(=O)C2)c(OC(C)C)c1` [Nutlin3], the “expression of p53 or p21” value in the data set with p53 and p21 expression is “significantly increased the expression of p53 or p21”. For the same molecule, the cell cycle effect entry in the data set with HCT116 p53^+/+ cells is “arrest in G0/G1 phase”. For the same molecule, in data set [2], the “amounts of apoptotic cells in xenograft tumors (TUNEL assay)” value is reported as “significantly increased”.
